Screening results from PubChem.
DENV2 CPE: inhibitors of DENV2 cytopathic effect, primary screen, cell-based, plate reader, single concentration; AID 651640, 2012; 350,000 compounds, 1.7% hits; DENV2-infected cells, cytopathic effect rescue; CPE inhibition, % at 9.99 µM; in the data active = CPE inhibition above about 20%, passing the limit was not always enough; inconclusive = no clear call, values can overlap the other calls; tested in BHK-21 cells;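 also: 0% = median of neutral control wells and 100% = median of positive control wells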
SIRT5 inh: SIRT5 desuccinylase inhibitors, primary screen, biochemical, fluorescence imaging, single point, set 5; NAD-dependent protein deacylase sirtuin-5, mitochondrial (Homo sapiens), Q9NXA8; Purified SirT5, succinyl-peptide AMC, trypsin-coupled fluorescence; inhibition, % at 15 µM; 330,000 compounds, 1.1% hits; in the data active = inhibition above about 15%; inconclusive = no clear call, values can overlap the other calls
Target sequence (Q9NXA8 whole entry, looked up): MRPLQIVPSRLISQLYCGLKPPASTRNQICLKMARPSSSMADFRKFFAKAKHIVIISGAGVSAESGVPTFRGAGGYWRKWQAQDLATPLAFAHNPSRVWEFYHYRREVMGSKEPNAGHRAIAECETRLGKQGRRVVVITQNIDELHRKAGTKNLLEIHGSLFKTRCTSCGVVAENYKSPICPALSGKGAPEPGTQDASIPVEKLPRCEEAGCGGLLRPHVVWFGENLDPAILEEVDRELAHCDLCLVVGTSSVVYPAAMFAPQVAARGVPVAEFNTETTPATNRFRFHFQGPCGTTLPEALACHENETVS
E-selectin induc: E-selectin induction in HUVECs, primary screen, imaging, HUVEC, immunofluorescence imaging, single point. 260,000 compounds, 0.37% hits. activation, % at 7.58 µM. normalized: neutral wells 0, TNF-alpha wells 100;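 active = mean E-selectin-positive cell signal at least 10% of the positive control, reached in at least 60% of replicates, without over 20% cell loss; inconclusive = no rule given, readout overlaps actives, possibly toxicity-flagged; inactive = the rest, including those meeting only one limit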
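Test system: HUVEC; input: 3,000 HUVEC/well; measured by: immunofluorescence imaging; read-out: % PE-positive cells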
* = called active by the depositor; ? = inconclusive; . = no result shown. The list is not random: actives were taken first. Their share in the collection is about 2.8%.

SMILES | DENV2 CPE | SIRT5 inh | E-selectin induc
O=C(C[C@@H]1C[C@H]2c3cc(NC(=O)c4cccnc4)ccc3O[C@H]2[C@H](CO)O1)NCc1ccccn1 | 14 | -1 | 0
COC(=O)COc1cc(Cl)c(C=O)cc1OC | -5 | 0 | 0
COc1ccc(NC(=O)Nc2ccc3c(c2)[C@@H]2C[C@H](CC(=O)N[C@@H](C)c4ccccc4)O[C@H](CO)[C@@H]2O3)cc1 | 6 | -2 | 12
COc1ccccc1/C=C/C=O | 25* | 0 | .
C[C@H](NC(=O)C[C@H]1CC[C@H]2[C@H](COc3ccc(NS(=O)(=O)c4ccc(Cl)cc4)cc3C(=O)N2C)O1)c1ccccc1 | 8 | -2 | 128*
Cc1noc(C)c1S(=O)(=O)Nc1ccc2c(c1)C(=O)N([C@@H](C)CO)C[C@@H](C)[C@H](CN(C)Cc1ccc3c(c1)OCO3)O2 | . | . | 1
COc1ccc2c3c([nH]c2c1)[C@@H](CO)N(Cc1ccccc1Cl)CC31CCN(C(=O)C2CC2)CC1 | ? | -1 | 0
Cc1ccc(S(=O)(=O)Nc2cccc3c2O[C@@H](CN(C)S(=O)(=O)c2ccc(F)cc2)[C@@H](C)CN([C@H](C)CO)C3=O)cc1 | 11 | . | -1
Cc1cc(C)nc(N2CCC(C(=O)NCCc3ccc(F)cc3)CC2)n1 | . | -2 | .
COc1ccc(CN2C[C@H](O)COC[C@@H]3O[C@H](CC(=O)NCc4ccncn4)CC[C@H]32)cc1 | ? | 4 | 0
CCOC(=O)c1ccc(NC(=S)NCCCn2ccnc2)cc1 | 0 | -4 | 3
COc1ccccc1CNC(=O)C[C@H]1CC[C@@H]2[C@H](COC[C@@H](O)CN2C(=O)Nc2ccc(F)cc2)O1 | 2 | . | 0
Cc1ccc(S(=O)(=O)N(C)C[C@H]2OCCCC[C@H](C)Oc3ccc(NS(=O)(=O)c4ccc(F)cc4)cc3C(=O)N([C@@H](C)CO)C[C@H]2C)cc1 | -1 | 25* | 0
O=C(O)c1c2c(nc3ccccc13)/C(=C/c1ccccc1[N+](=O)[O-])CCC2 | -1 | -3 | .
C[C@H]1CN([C@@H](C)CO)S(=O)(=O)c2ccc(-c3ccccc3)cc2O[C@H]1CN(C)C(=O)c1ccc2c(c1)OCO2 | 10 | 11 | 1
Cc1cc(C(=O)N/N=C/C=C/c2ccc(Br)cc2)n[nH]1 | ? | -3 | 0
C[C@@H]1CN([C@@H](C)CO)C(=O)Cc2cc(NS(=O)(=O)c3ccc(F)cc3)ccc2O[C@@H]1CN(C)Cc1ccc(C(F)(F)F)cc1 | 1 | 18* | 0
CO[C@H]1CN(C)C(=O)c2cc(NC(=O)c3ccc(F)cc3)ccc2OC[C@@H](C)N(C(=O)CN(C)C)C[C@@H]1C | . | . | 0
O=C(NCC1CCCCC1)[C@@H]1[C@@H](CO)[C@@H]2Cn3c(ccc(-c4cncnc4)c3=O)[C@H]1N2 | -5 | -34 | 1
CC(=O)N(c1ccc2oc(=O)sc2c1)S(=O)(=O)c1ccc(C(=O)O)cc1 | 8 | 20* | .
CC(C)CC#Cc1ccc2c(c1)O[C@@H](CN(C)C(=O)c1cnccn1)[C@@H](C)CN([C@H](C)CO)S2(=O)=O | 2 | -12 | 0
N#C[C@H]1[C@@H](c2ccccc2-c2ccc(F)cc2)[C@@H](CO)N1C(=O)NC1CCCC1 | 3 | 2 | 0
O=C(c1cccc(F)c1)N1CCCCN2[C@H](CO)[C@H](c3ccc(-c4ccccc4)cc3)[C@H]2C1 | 41* | -2 | 0
O=C(C[C@H]1C=C[C@@H](NC(=O)C2CCC2)[C@@H](CO)O1)NCC1CC1 | 58* | 4 | 0
CCC(=O)Nc1ccc2c(c1)OC[C@@H](C)N(C(=O)CC)C[C@H](C)[C@@H](OC)CN(C)C2=O | . | . | 0
SMILES | DENV2 CPE | SIRT5 inh | E-selectin induc
COCC#Cc1cnc2c(c1)C(=O)N([C@H](C)CO)C[C@H](C)[C@H](CN(C)C(=O)C1CCCCC1)O2 | -1 | -5 | 0
Cn1ccnc1C(OC(=O)c1ccccc1)C(F)(F)F (stereo not drawn) | -6 | 15* | 0
C[C@@H]1CCCCO[C@@H](CN(C)C(=O)Cc2ccccc2)[C@H](C)CN([C@H](C)CO)C(=O)c2cc(NC(=O)CCC(F)(F)F)ccc2O1 | 2 | . | .
CC(=O)N(C)C[C@@H]1[C@H](c2ccc(-c3ccc(F)cc3)cc2)[C@H](CO)N1C(C)=O | 1 | 8 | 0
CCCC#Cc1ccc2c(c1)O[C@H](CN(C)C(=O)Nc1ccccc1F)[C@@H](C)CN([C@H](C)CO)S2(=O)=O | -1 | 21* | 0
CCC(=O)N[C@@H]1CC[C@H](CC(=O)NCc2ccc(OC)cc2)O[C@H]1CO | 2 | 2 | 1
CCCC#Cc1cnc2c(c1)C(=O)N([C@H](C)CO)C[C@H](C)[C@H](CN(C)C(=O)C1CCCCC1)O2 | . | . | 1
COc1ccc(S(=O)(=O)Nc2ccc3c(c2)[C@@H]2C[C@@H](CC(=O)O)O[C@@H](CO)[C@@H]2O3)cc1 | -2 | -7 | 0
Cc1ccc(S(=O)(=O)N[C@@H]2C=C[C@H](CC(=O)N3CCc4ccccc4C3)O[C@@H]2CO)cc1 | -1 | -2 | -1
C[C@@H]1CN([C@@H](C)CO)C(=O)c2cc(NS(C)(=O)=O)ccc2O[C@@H](C)CCCCO[C@@H]1CN(C)C(=O)Nc1ccc(C(F)(F)F)cc1 | 46* | 3 | 0
C[C@@H]1CN([C@@H](C)CO)C(=O)c2cccc(NS(C)(=O)=O)c2O[C@@H]1CN(C)Cc1ccc(C(=O)Nc2ccccc2N)cc1 | -14 | . | .
CCc1ccc2cc(F)cc(F)c2n1 | -4 | -4 | 0
COc1ccccc1N1CCN(C2CCCN(Cc3c(F)cccc3F)C2)CC1 (stereo not drawn) | -7 | -1 | 0
N#Cc1ccccc1Sc1ccccc1C(=O)OCC(=O)NC12CC3CC(CC(C3)C1)C2 | . | . | 0
CCCCN1C(=O)C(CC(=O)NCC2CCCCC2)CC(C(=O)N(CC)CC)=C1C (stereo not drawn) | -6 | 17* | 0
COc1ccc2c3c([nH]c2c1)[C@H](CO)N(Cc1nccs1)CC31CN(C(=O)C2CCCCC2)C1 | -8 | 0 | 0
COc1ccccc1CNc1nc2cc(-c3ccc(OC)c(OC)c3)sc2c(=O)n1C | -2 | 20* | 0
COc1ccc([C@H]2N[C@]3(CCCN(Cc4cccn4C)C3=O)[C@H]3C(=O)N(C)C(=O)[C@@H]23)cc1 | ? | 34* | 0
C[C@H]1CCCCO[C@@H](CN(C)C(=O)NC2CCCCC2)[C@@H](C)CN([C@@H](C)CO)C(=O)c2cc(NS(=O)(=O)c3cn(C)cn3)ccc2O1 | 1 | 0 | 0
Nc1ccc[n+](CC(=O)c2ccccc2)c1 | -1 | -6 | .
Cc1cccc(S(=O)(=O)N(C)C[C@H]2OCc3cnnn3CCCC(=O)N([C@@H](C)CO)C[C@@H]2C)c1 | -3 | -2 | 1
